Measurements published in ChEMBL document CHEMBL4190396, “Discovery of Novel Small-Molecule Inhibitors of NF-κB Signaling with Antiinflammatory and Anticancer Properties” (J Med Chem, 2018).
Active and inactive are the calls of the source. No cut-off for these calls is given here.

Biological target: T1, Toll-like receptor 7 (Homo sapiens) (UniProt Q9NYK1)
T1 sequence (whole entry): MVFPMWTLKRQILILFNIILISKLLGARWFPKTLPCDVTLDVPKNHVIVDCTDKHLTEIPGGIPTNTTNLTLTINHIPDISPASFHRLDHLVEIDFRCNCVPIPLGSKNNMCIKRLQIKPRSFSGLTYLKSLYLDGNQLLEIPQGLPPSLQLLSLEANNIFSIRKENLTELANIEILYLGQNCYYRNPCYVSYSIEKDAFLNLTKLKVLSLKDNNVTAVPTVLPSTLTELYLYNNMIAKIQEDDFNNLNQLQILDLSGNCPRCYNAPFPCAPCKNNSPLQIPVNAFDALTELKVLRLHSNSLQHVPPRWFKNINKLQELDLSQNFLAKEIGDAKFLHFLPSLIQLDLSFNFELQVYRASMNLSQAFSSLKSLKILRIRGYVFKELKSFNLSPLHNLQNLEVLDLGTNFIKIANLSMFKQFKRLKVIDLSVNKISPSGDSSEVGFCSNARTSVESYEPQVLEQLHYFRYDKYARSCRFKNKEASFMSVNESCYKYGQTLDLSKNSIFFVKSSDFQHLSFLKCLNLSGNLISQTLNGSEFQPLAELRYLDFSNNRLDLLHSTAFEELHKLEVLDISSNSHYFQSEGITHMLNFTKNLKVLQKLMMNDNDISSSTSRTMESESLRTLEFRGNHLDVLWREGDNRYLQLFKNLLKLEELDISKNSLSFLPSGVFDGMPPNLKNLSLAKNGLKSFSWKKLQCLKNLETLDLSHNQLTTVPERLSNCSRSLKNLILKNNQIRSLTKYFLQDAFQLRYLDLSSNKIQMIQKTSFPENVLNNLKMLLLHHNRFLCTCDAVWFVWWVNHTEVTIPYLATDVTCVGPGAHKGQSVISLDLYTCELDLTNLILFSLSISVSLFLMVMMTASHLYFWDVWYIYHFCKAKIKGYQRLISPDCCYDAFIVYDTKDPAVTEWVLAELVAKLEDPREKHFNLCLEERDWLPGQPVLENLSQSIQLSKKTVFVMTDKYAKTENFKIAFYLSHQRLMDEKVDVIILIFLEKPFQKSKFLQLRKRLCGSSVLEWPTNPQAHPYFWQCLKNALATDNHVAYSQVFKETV
Test: Inhibition of human TLR7 expressed in HEK293 cells assessed as decrease in R848-induced NF-kappaB activation-mediated SEAP production at 40 uM after 24 hrs by Quanti-blue-based assay relative to control
Assay type: cell-based
Summary of the method: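 Screening mode: HEK hTLR7 cells, 20,000/well in duplicate, stimulated with R848 1 µg/mL, library compounds at 40 µM; triptolide 40 nM positive control, 0.4% DMSO negative control; SEAP read by QUANTI-Blue.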

SMILES	inhibition [%]
O=C(NNC(=O)c1cnccn1)c1cccc(C(F)(F)F)c1	29
Nc1nccnc1C(=O)NNC(=O)c1ccc(OC(F)(F)F)cc1	72
O=C(NNC(=O)c1ccccn1)c1ccc(Cl)cc1	76
Nc1ncccc1C(=O)NNC(=O)c1cccc(C(F)(F)F)c1	22
COC(=O)c1cccc(C(=O)NNC(=O)c2csc(C)n2)c1	9
O=C(NNC(=O)c1ccccn1)c1ccc(Br)cc1	82.3
Cc1nc(C(=O)NNC(=O)c2ccccn2)cs1	73
O=C(NNC(=O)c1nccnc1Cl)c1cccc(C(F)(F)F)c1	19
Cc1nc(C(=O)NNC(=O)c2cccnc2)cs1	21
O=C(NNC(=O)c1ncccc1O)c1ccc(OC(F)(F)F)cc1	96.5
Cc1ccc2c(Cl)c(C(=O)NNC(=O)c3ccc(Cl)cc3)sc2c1	16.7
N#Cc1ccc(C(=O)NNC(=O)c2nccnc2N)cc1	15
Nc1cccnc1C(=O)NNC(=O)c1cccc(C(F)(F)F)c1	83.1
Nc1nccnc1C(=O)NNC(=O)c1ccc([N+](=O)[O-])cc1Cl	23
Cc1nc(C(=O)NNC(=O)c2cc(Cl)cc(Cl)c2)cs1	24
O=C(NNC(=O)c1ncccc1O)c1ccc(Cl)cc1	81
Nc1nccnc1C(=O)NNC(=O)c1ccc(O)cc1	17.7
O=C(NNC(=O)c1ccccn1)c1ccc(OC(F)(F)F)cc1	79.8
Cc1nc(C(=O)NNC(=O)c2cccc(C(F)(F)F)c2)cs1	31

SMILES	inhibition [%]
Cc1nc(C(=O)NNC(=O)c2ccccc2Cl)cs1	6
CC(C)c1cc(C(=O)NNC(=O)c2ccc(Cl)cc2)[nH]n1	11
Cc1nc(C(=O)NNC(=O)c2cccc(O)c2)cs1	18
CC(C)c1nc(C(=O)NNC(=O)c2ccccn2)cs1	94.2
Cc1nc(C(=O)NNC(=O)c2ccc(Cl)cc2)cs1	51
Nc1nccnc1C(=O)NNC(=O)c1ccc(Br)cc1	36.2
CCCCCCNC(=O)c1ccc(C(=O)NNC(=O)c2nccnc2N)cc1	17
Nc1nccnc1C(=O)NNC(=O)c1cccc(C(F)(F)F)c1	68
O=C(NNC(=O)c1csc(-c2cccnc2)n1)c1ccccn1	86
Nc1nccnc1C(=O)NNC(=O)c1cccnc1	12
Nc1nccnc1C(=O)NNC(=O)c1ccc(Cl)cc1	42
O=C(NNC(=O)c1ncccc1O)c1cccc(C(F)(F)F)c1	96
Cc1nc(C(=O)NNC(=O)c2cccc(F)c2)cs1	21.1
COc1cccc(C(=O)NNC(=O)c2csc(C)n2)c1	24
Nc1ncc(Cl)nc1C(=O)NNC(=O)c1cccc(C(F)(F)F)c1	21
O=C(NNC(=O)c1ncccc1O)c1ccc(Br)cc1	96.2
COc1ccc(C(=O)NNC(=O)c2nccnc2N)cc1	20.4
Cc1ncc(C(=O)NNC(=O)c2ccc(Cl)cc2)s1	17
O=C(NNC(=O)c1nccs1)c1ccc(Cl)cc1	24

SMILES	inhibition [%]
CCCC1Nc2nccnc2C(=O)N1NC(=O)c1cccc(C(F)(F)F)c1 (configuration not stated)	21
O=C(NNC(=O)c1csc(-c2ccncc2)n1)c1ccccn1	33
Nc1nccnc1C(=O)NNC(=O)c1ccccc1C(F)(F)F	23
O=C(NNC(=O)c1cc2ccccc2[nH]1)c1ccc(Cl)cc1	13
O=C(NNC(=O)c1ccccn1)c1ccc(C(F)(F)F)cc1	85.4
Cc1nc(C(=O)NNC(=O)c2cccc(OC(F)(F)F)c2)cs1	26
O=C(NNC(=O)c1ccccn1)c1cccc(C(F)(F)F)c1	88
Cc1nc(C(=O)NNC(=O)c2cccc(C#N)c2)cs1	6.4
Nc1nccnc1C(=O)NNC(=O)c1c(Cl)cccc1Cl	28
Cc1nc(C(=O)NNC(=O)c2cccc(Cl)c2)cs1	40
Nc1nccnc1C(=O)NNC(=O)c1ccc(F)cc1F	26
COC(=O)c1ccc(C(=O)NNC(=O)c2nccnc2N)cc1	18
O=C(NNC(=O)c1ncccc1O)c1ccc(C(F)(F)F)cc1	97.4
Cc1nc(C(=O)NNC(=O)c2cccc(Br)c2)cs1	30.6
Cc1nc(C(=O)NNC(=O)c2ccncc2)cs1	19.5
Nc1ncc(Br)nc1C(=O)NNC(=O)c1cccc(C(F)(F)F)c1	18.2
Nc1nccnc1C(=O)NNC(=O)c1ccc(C(F)(F)F)cc1	79
O=C(NNC(=O)c1csc(-c2ccccc2)n1)c1ccccn1	98.8

Biological target: T1, Toll-like receptor 7 (Homo sapiens)
Test: Inhibition of human TLR7 expressed in HEK293 cells assessed as decrease in R848-induced NF-kappaB activation-mediated SEAP production at 5 uM after 24 hrs by Quanti-blue-based assay relative to control
Assay type: cell-based

SMILES	inhibition [%]
Cc1ccc(-c2nc(C(=O)NNC(=O)c3ccccn3)cs2)cc1	88.2
O=C(NNC(=O)c1csc(-c2cccc(F)c2)n1)c1ccccn1	79
O=C(NNC(=O)c1csc(-c2cccc(C(F)(F)F)c2)n1)c1ccccn1	96.7
O=C(NNC(=O)c1csc(-c2cccc(Cl)c2)n1)c1ccccn1	93.7
O=C(NNC(=O)c1csc(-c2ccc(C(F)(F)F)cc2)n1)c1ccccn1	96.1
O=C(NNC(=O)c1csc(-c2cccc(Br)c2)n1)c1ccccn1	97.6
O=C(NNC(=O)c1csc(-c2ccc(F)cc2)n1)c1ccccn1	65
COc1ccc(-c2nc(C(=O)NNC(=O)c3ccccn3)cs2)cc1	80.3
CCc1ccc(-c2nc(C(=O)NNC(=O)c3ccccn3)cs2)cc1	91.9
CN(C)c1ccc(-c2nc(C(=O)NNC(=O)c3ccccn3)cs2)cc1	93.1
COc1ccc(-c2nc(C(=O)NNC(=O)c3ccccn3)cs2)cc1OC	66
O=C(NNC(=O)c1csc(-c2ccc(Cl)cc2)n1)c1ccccn1	91
O=C(NNC(=O)c1csc(-c2cc(Cl)cc(Cl)c2)n1)c1ccccn1	99.1
O=C(NNC(=O)c1csc(-c2cccc(Cl)c2Cl)n1)c1ccccn1	99.9

Biological target: T1, Toll-like receptor 7 (Homo sapiens)
Test: Inhibition of human TLR7 expressed in HEK293 cells assessed as decrease in R848-induced NF-kappaB activation-mediated SEAP production at 30 uM after 24 hrs by Quanti-blue-based assay relative to control
Assay type: cell-based

SMILES	inhibition
Cc1nc(C(=O)NNC(=O)c2ccc(Cl)cc2)cs1	Active
Nc1nccnc1C(=O)NNC(=O)c1cccc(C(F)(F)F)c1	Active
